# Experimental data from ChEMBL document CHEMBL1137658, “Effect of caspofungin on metabolite profiles of Aspergillus species determined by nuclear magnetic resonance spectroscopy” (2007).
# Active and inactive are the calls of the source. The rule behind the calls is not given here.
# Columns and labels:
# Aspergillus fumigatus [1] = assay: Inhibition of metabolite production in Aspergillus fumigatus ATCC 204305 assessed as lowest drug concentration required to inhibit 50% malate production after 48 hrs in presence of 2 % glucose by NMR spectroscopy; assay type: functional
# How it was run: (§1)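 Cultures grown in RPMI 1640-2% glucose-MOPS with drug series, 48 h. Culture media analysed by 600-MHz ¹H NMR. MEP taken from stack plots and peak integrals of resolved resonances, as lowest drug concentration suppressing nutrient use or metabolite production by ≥50%. Alternative MEP: lowest concentration raising fumarate >50%.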
# Aspergillus niger [2] = assay: Antifungal activity against Aspergillus niger isolate 05-290-2479 assessed as lowest drug concentration resulting in aberrant hyphal growth after 48 hrs by broth microdilution method; assay type: functional
# How it was run: (§2)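 Caspofungin tested by modified CLSI M38-A microdilution in RPMI 1640 plus 2% glucose, l-glutamine, MOPS pH 7. Serial dilutions 0.03125 to 16 μg/ml; duplicate plates. MEC = lowest concentration giving aberrant hyphal growth on inverted-microscope examination, read at 48 h.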
# Aspergillus flavus [3] = assay: Antifungal activity against Aspergillus flavus isolate 05-314-1100 assessed as lowest drug concentration resulting in aberrant hyphal growth after 48 hrs by broth microdilution method; assay type: functional; how it was run: as §2
# Aspergillus fumigatus [4] = assay: Inhibition of metabolite production in Aspergillus fumigatus ATCC 204305 assessed as lowest drug concentration required to inhibit 50% glycine betain, fumarate, malate production after 48 hrs in presence of 2 % glucose by NMR spectroscopy; assay type: functional; how it was run: as §1
# Aspergillus fumigatus [5] = assay: Increase in metabolite production in Aspergillus fumigatus isolate 06-067-1639 assessed as paradoxical increase in glycine betain, fumarate, succinate level at 1 ug/ml after 48 hrs; assay type: functional, organism-based
# Aspergillus fumigatus [6] = assay: Increase in metabolite production in Aspergillus fumigatus isolate 06-067-1639 assessed as lowest drug concentration required to increase >50% glycine betaine production after 48 hrs in presence of 2 % glucose by NMR spectroscopy; assay type: functional
# Aspergillus niger [7] = assay: Inhibition of metabolite production in Aspergillus niger isolate 05-112-3701 assessed as lowest drug concentration required to inhibit 50% citrate production after 48 hrs in presence of 2 % glucose by NMR spectroscopy; assay type: functional; how it was run: as §1
# Aspergillus fumigatus [8] = assay: Antifungal activity against Aspergillus fumigatus isolate 06-067-1639 assessed as lowest drug concentration resulting in aberrant hyphal growth after 48 hrs by broth microdilution method; assay type: functional; how it was run: as §2
# Aspergillus fumigatus [9] = assay: Inhibition of metabolite production in Aspergillus fumigatus ATCC 204305 assessed as lowest drug concentration required to inhibit 50% malate production after 72 hrs in presence of 0.2 % glucose by NMR spectroscopy; assay type: functional
# How it was run: (§3)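 A. fumigatus ATCC 204305 incubated 48 h and 72 h with caspofungin in RPMI 1640 containing 0.2% glucose instead of 2%. ¹H NMR of medium. MEP from malate peak area, taken at ≥50% reduction.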
# Aspergillus fumigatus [10] = assay: Antifungal activity against Aspergillus fumigatus ATCC 204305 assessed as lowest drug concentration resulting in aberrant hyphal growth after 72 hrs by broth microdilution method; assay type: functional
# Aspergillus nidulans [11] = assay: Inhibition of metabolite production in Aspergillus nidulans isolate 00-202661 assessed as lowest drug concentration required to inhibit 50% fumarate production after 72 hrs in presence of 2 % glucose by NMR spectroscopy; assay type: functional
# How it was run: (§4)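 A. nidulans grows slowly, so spectra were recorded after 72 h incubation in RPMI 1640-2% glucose-MOPS with drug dilutions. 600-MHz ¹H NMR of culture medium. Fumarate peak integrals plotted against drug concentration. MEP = lowest concentration with ≥50% fall in fumarate.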
# Aspergillus fumigatus [12] = assay: Inhibition of metabolite production in Aspergillus fumigatus ATCC 204305 assessed as lowest drug concentration required to inhibit 50% malate production after 72 hrs in presence of 2 % glucose by NMR spectroscopy; assay type: functional
# How it was run: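 Caspofungin dilutions with A. fumigatus ATCC 204305 in RPMI 1640-2% glucose-MOPS, incubated 72 h. ¹H NMR of medium. MEP = lowest concentration giving ≥50% fall in malate, glycine betaine or fumarate peak areas.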
# Aspergillus fumigatus [13] = assay: Antifungal activity against Aspergillus fumigatus ATCC 204305 assessed as lowest drug concentration resulting in aberrant hyphal growth after 48 hrs by broth microdilution method; assay type: functional; how it was run: as §2
# Aspergillus flavus [14] = assay: Antifungal activity against Aspergillus flavus ATCC 204304 assessed as lowest drug concentration resulting in aberrant hyphal growth after 48 hrs by broth microdilution method; assay type: functional; how it was run: as §2
# Aspergillus terreus [15] = assay: Inhibition of metabolite production in Aspergillus terreus isolate 06-059-2428 assessed as lowest drug concentration required to inhibit 50% ethanol production after 48 hrs in presence of 2 % glucose by NMR spectroscopy; assay type: functional; how it was run: as §1
# Aspergillus terreus [16] = assay: Antifungal activity against Aspergillus terreus isolate 06-059-2428 assessed as lowest drug concentration resulting in aberrant hyphal growth after 48 hrs by broth microdilution method; assay type: functional; how it was run: as §2
# Aspergillus fumigatus [17] = assay: Increase in metabolite production in Aspergillus fumigatus ATCC 204305 assessed as paradoxical increase in glycine betaine, fumarate and succinate level at >= 0.5 ug/ml after 48 hrs
# Aspergillus niger [18] = assay: Inhibition of metabolite production in Aspergillus niger isolate 05-290-2479 assessed as lowest drug concentration required to inhibit 50% citrate production after 48 hrs in presence of 2 % glucose by NMR spectroscopy; assay type: functional; how it was run: as §1
# Aspergillus terreus [19] = assay: Inhibition of metabolite production in Aspergillus terreus isolate 04-188-2548 assessed as lowest drug concentration required to inhibit 50% ethanol, malate production after 48 hrs in presence of 2 % glucose by NMR spectroscopy; assay type: functional; how it was run: as §1
# Aspergillus niger [20] = assay: Antifungal activity against Aspergillus niger isolate 05-112-3701 assessed as lowest drug concentration resulting in aberrant hyphal growth after 48 hrs by broth microdilution method; assay type: functional; how it was run: as §2
# Aspergillus nidulans [21] = assay: Antifungal activity against Aspergillus nidulans isolate 05-326-1785 assessed as lowest drug concentration resulting in aberrant hyphal growth after 72 hrs by broth microdilution method; assay type: functional
# Aspergillus fumigatus [22] = assay: Inhibition of metabolite production in Aspergillus fumigatus isolate 06-067-1639 assessed as inhibition of glycine betaine production at => 1 ug/ml; assay type: functional, organism-based
# Aspergillus terreus [23] = assay: Antifungal activity against Aspergillus terreus isolate 04-188-2548 assessed as lowest drug concentration resulting in aberrant hyphal growth after 48 hrs by broth microdilution method; assay type: functional; how it was run: as §2
# Aspergillus nidulans [24] = assay: Inhibition of metabolite production in Aspergillus nidulans isolate 05-326-1785 assessed as lowest drug concentration required to inhibit 50% fumarate production after 72 hrs in presence of 2 % glucose by NMR spectroscopy; assay type: functional; how it was run: as §4
# Aspergillus fumigatus [25] = assay: Inhibition of metabolite production in Aspergillus fumigatus ATCC 204305 assessed as lowest drug concentration required to inhibit 50% malate production after 48 hrs in presence of 0.2 % glucose by NMR spectroscopy; assay type: functional; how it was run: as §3
# Aspergillus flavus [26] = assay: Increase in metabolite production in Aspergillus flavus ATCC 204304 assessed as lowest drug concentration required to increase >50% fumarate production after 48 hrs in presence of 2 % glucose by NMR spectroscopy; assay type: functional; how it was run: as §1
# Aspergillus nidulans [27] = assay: Antifungal activity against Aspergillus nidulans isolate 00-202661 assessed as lowest drug concentration resulting in aberrant hyphal growth after 72 hrs by broth microdilution method; assay type: functional
# Aspergillus flavus [28] = assay: Increase in metabolite production in Aspergillus flavus isolate 05-314-1100 assessed as lowest drug concentration required to increase >50% fumarate production after 48 hrs in presence of 2 % glucose by NMR spectroscopy; assay type: functional; how it was run: as §1
# Aspergillus fumigatus [29] = assay: Inhibition of metabolite production in Aspergillus fumigatus isolate 06-067-1639 assessed as inhibition of malate and fumarate production at 2 to 4 ug/ml; assay type: functional
smiles,measurement,setting,value
CC[C@H](C)C[C@H](C)CCCCCCCCC(=O)N[C@H]1C[C@@H](O)[C@@H](NCCN)NC(=O)[C@@H]2[C@@H](O)CCN2C(=O)[C@H]([C@H](O)CCN)NC(=O)[C@H]([C@H](O)[C@@H](O)c2ccc(O)cc2)NC(=O)[C@@H]2C[C@@H](O)CN2C(=O)[C@H]([C@@H](C)O)NC1=O [CASPOFUNGIN],Activity,Aspergillus fumigatus [1],0.5 µg/mL
same,Activity,Aspergillus niger [2],0.5 µg/mL
same,Activity,Aspergillus flavus [3],0.03 µg/mL
same,Activity,Aspergillus fumigatus [4],0.5 µg/mL
same,Activity,Aspergillus fumigatus [5],Active
same,Activity,Aspergillus fumigatus [6],1 µg/mL
same,Activity,Aspergillus niger [7],0.5 µg/mL
same,Activity,Aspergillus fumigatus [8],0.03 µg/mL
same,Activity,Aspergillus fumigatus [9],0.03 µg/mL
same,Activity,Aspergillus fumigatus [10],0.03 µg/mL
same,Activity,Aspergillus nidulans [11],2 µg/mL
same,Activity,Aspergillus fumigatus [12],0.03 µg/mL
same,Activity,Aspergillus fumigatus [13],0.03 µg/mL
same,Activity,Aspergillus flavus [14],0.03 µg/mL
same,Activity,Aspergillus terreus [15],0.06 µg/mL
same,Activity,Aspergillus terreus [16],0.03 µg/mL
same,Activity,Aspergillus fumigatus [17],Active
same,Activity,Aspergillus niger [18],0.25 µg/mL
same,Activity,Aspergillus terreus [19],0.5 µg/mL
same,Activity,Aspergillus niger [20],0.5 µg/mL
same,Activity,Aspergillus nidulans [21],4 µg/mL
same,Activity,Aspergillus fumigatus [22],inactive
same,Activity,Aspergillus terreus [23],0.03 µg/mL
same,Activity,Aspergillus nidulans [24],4 µg/mL
same,Activity,Aspergillus fumigatus [25],0.06 µg/mL
same,Activity,Aspergillus flavus [26],0.03 µg/mL
same,Activity,Aspergillus nidulans [27],2 µg/mL
same,Activity,Aspergillus flavus [28],0.03 µg/mL
same,inhibition (INH),Aspergillus fumigatus [29],20%
